Assay outcomes from PubChem.
PfG6PD inh = PfG6PD (Plasmodium falciparum) enzyme inhibition; inhibition, % at 20 µM; AID 504690; actives 0.78% (n = 350,000); PfGluPho enzyme, NADPH resazurin-diaphorase fluorescence;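 active means inhibition reaching at least a set limit at 20 µM in the primary screen, cut at about 59% in these data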;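 further: 0% = DMSO wells with substrate and 100% = DMSO wells lacking glucose-6-phosphate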
Neddylation inh = cullin neddylation inhibition. P61081+Q13564. TR-FRET cullin neddylation, biochemical. inhibition, % at 25 µM. actives 0.58% (n = 360,000). AID 651699; in the data active means inhibition above about 36%
M18AAP inhibitor = PfM18AAP enzyme inhibition | recombinant PfM18AAP, H-Glu-NHMec fluorogenic cleavage | inhibition, % at 7.35 µM | actives 1.2% (n = 290,000) | AID 1822;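 active means inhibition above the campaign mean inhibition over all tested compounds plus 3 SD, cut at about 28% in these data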;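 further: 0% = plate median of test compound wells and 100% = 2 mM ZnCl2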
HKDC1 inh = inhibitors of human hexokinase HKDC1 | Q2TB90 | inhibition, % at 20 µM | AID 493160 | actives 0.16% (n = 340,000) | recombinant HKDC1, G6PDH/diaphorase resazurin coupled fluorescence;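 active means inhibition above about 35% when tested at 20 µM, limit read from the data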;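 further: plate controls were DMSO wells with enzyme for no effect and DMSO wells lacking enzyme for full effect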
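Material – in-house recombinant HK5 (HKDC1) enzyme · Quantity – HKDC1 at 5 µg/mL · Buffer or medium – pH 8.0 Tris buffer with 10 mM MgCl2 · Reagent – glucose with 1 mM ATP · Dosing – single 20 µM dose · Times – reaction time 90 min, room temperature, protected from light · Technique – resorufin fluorescence at 613 nm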
HKDC1 act conf2 = confirmation of human HKDC1 activators; shares compounds with HKDC1 inh; recombinant HKDC1, G6PDH/diaphorase resazurin fluorescence; active compounds read low; inhibition, % at 20 µM; actives 14% (n = 740);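 active means inhibition at or below a set negative limit, negative inhibition meaning the enzyme was activated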
PfG6PD confirm = confirmation of Plasmodium falciparum G6PD inhibitors | shares compounds with PfG6PD inh | recombinant PfGluPho, NADPH-diaphorase-resazurin fluorescence | inhibition, % at 20 µM | actives 34% (n = 2,400);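 active means inhibition of at least 50% at 20 µM in any single replicate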;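 further: 0% = DMSO with substrate and 100% = DMSO lacking glucose-6-phosphate substrate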
Diaph ctr 10uM = counter-screen for P. falciparum G6PD inhibitors: diaphorase inhibitors, oxidizers. inhibition, % at 20 µM. actives 39% (n = 820). diaphorase-coupled resazurin reduction, fluorescence, NADPH 10 uM. shares compounds with PfG6PD inh. AID 504862;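 active means average inhibition reaching 50% or more with the compound at 20 µM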;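 further: resorufin red fluorescence formed as diaphorase reduces resazurin using NADPH; 0% = DMSO with enzyme and 100% = DMSO without enzyme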
Diaphorase 30uM = diaphorase inhibition or oxidation at 30 uM NADPH | shares compounds with PfG6PD inh | Diaphorase/resazurin coupled assay, resorufin fluorescence | inhibition, % at 20 µM | actives 29% (n = 820);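 active means inhibition averaging 50% or more, tested at 20 µM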;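 further: 0% = DMSO with enzyme and 100% = DMSO wells lacking diaphorase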
* = called active by the depositor; / = not tested or not shown. Rows were chosen to be rich in hits. Some 2.2% of all compounds tested hit in one or more screens of this group.

SMILES	PfG6PD inh	Neddylation inh	M18AAP inhibitor	HKDC1 inh	HKDC1 act conf2	PfG6PD confirm	others
CCOC(=O)/C(=C\c1cccnc1)C(=O)c1cc(C(C)=O)c(Nc2ccccc2)s1	66*	10	3	42*	16	20
COCc1cc(C)nc2sc(C(=O)N3CCCCC3)c(N)c12	-1	-10	1	16	/	/
Cc1ccc(NC(=O)C2CCN(S(=O)(=O)c3ccc4ccccc4c3)CC2)nc1	8	-12	/	8	/	/
CCc1ccc(S(=O)(=O)/N=C2\C=C(Nc3cccc(C(=O)O)c3)C(=O)c3ccccc32)cc1	61*	-53	11	53*	65	41
Cc1cc(C)c(S(=O)(=O)/N=C2/C=C(SCC(=O)O)C(=O)c3ccccc32)cc1C	106*	-18	-13	51*	30	95*	Diaph ctr 10uM=48;Diaphorase 30uM=36
O=C(O)CSc1cc(NS(=O)(=O)c2ccc(Cl)cc2)c2ccccc2c1O	109*	-27	14	65*	46	91*	Diaph ctr 10uM=56*;Diaphorase 30uM=41
COc1cccc(C2CC(c3cccs3)=NN2C(=O)c2ccco2)c1O (stereo not given)	12	28	8	4	/	/
O=C1C=C(c2c(O)ccc3ccccc23)c2ccccc2C1=O	118*	11	/	93*	78	111*	Diaph ctr 10uM=96*;Diaphorase 30uM=97*
Cc1ccc(N=c2ssnc2Cl)cc1	91*	-2	9	-51	-44*	43
Cc1oc2c(c1C(=O)c1ccccc1)C(=O)C(=O)c1ccccc1-2	108*	-57	7	42*	52	101*	Diaph ctr 10uM=90*;Diaphorase 30uM=91*
CCNC(=O)C1(C)CCN(C(=O)c2ccccc2OC)C1 (stereo not given)	/	-8	/	/	/	/
O=C(Nc1ccc2nc(-c3ccco3)c(-c3ccco3)nc2c1)NC1CC1	82*	1	29*	50*	-1	32
CC1(C)Cc2ccccc2C2=NNC(=O)C2=N1	108*	/	1	53*	37	94*	Diaph ctr 10uM=93*;Diaphorase 30uM=93*
Cc1ccc(S(=O)(=O)NCC(C)n2cncn2)cc1C (stereo not given)	5	3	0	-7	/	/
CSc1ncccc1C(=O)NCC(=O)Nc1ccc(F)c(F)c1	-3	0	2	-7	/	/
Cc1cccc(Nc2nc(-c3c(C)nc4ccccn34)cs2)c1	45	21	5	-16	/	/
COc1ccc(/C=N/NC(=O)c2ccc(C)cc2)cc1CN1CCN(c2ccc(F)cc2)CC1	-11	11	-4	-1	/	/
CCCCc1c(O)c2ccccc2[nH]c1=O	0	38	-3	-1	/	/
O=C(NCCc1ccccn1)C1CCCN1S(=O)(=O)c1ccc(Cl)cc1 (stereo not given)	-14	1	-6	-2	/	/
O=C(c1ccc(Br)o1)N1CCN(c2ccc(F)cc2)CC1	6	-10	1	3	/	/
C[C@H]1CCC[C@]2(CC(=O)c3cc(F)ccc3O2)C1	12	25	/	4	/	/
COC(=O)c1cc(C)nc2c1C(=O)C(=O)C=C2N1CCOCC1	105*	-46	6	68*	66	101*	Diaph ctr 10uM=99*;Diaphorase 30uM=103*
O=C(COc1ccccc1C(=O)O)Nc1cccc2ccccc12	-15	-13	/	0	/	/
CCOc1ccc2nc3cc(NCc4ccc(OC)cc4)ccc3c(N)c2c1	67*	/	17	36*	-4	30
O=C(OCC(=O)N1CCNC1=O)c1ccccc1Cl	-2	-8	/	/	/	/
Cc1nn(CC(=O)NC(C)C(C)C)c(C)c1S(=O)(=O)N1CCCCC1 (stereo not given)	-8	12	/	-3	/	/
OCC[C@H]1C[C@@H](O)[C@H](O)[C@@]2(OCc3ccccc32)O1	-9	5	/	1	/	/
CCc1ccc(S(=O)(=O)/N=C2\C=C(Nc3ccc(O)cc3)C(=O)c3ccccc32)cc1	94*	-48	4	32	6	32
N=C1N(c2ccccc2)C(=S)C(=Nc2ccccc2)N1c1ccccc1	65*	-1	/	-77	4	26
